Results on three compounds are retold here after ChEMBL document CHEMBL4699517 (Bioorg Med Chem Lett, 2020).

Data set [1] is described as follows: Toxicity in NOD/SCID mouse assessed as animal survival at 5 mg/kg, ip dosed 3 times per week and measured after 24 days of treatment. The following applies: in vivo, time 24 day. It counts as organism-based. The method, boiled down:
(§1)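 Six-week-old male NOD/SCID mice, 4 per group, received 5 mg/kg IP every other day, three times per week. Animals were monitored throughout dosing and euthanized after 24 days of treatment. Survival over the dosing period was plotted as a survival curve.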

Data set [2] deals with Phosphatidylinositol 4,5-bisphosphate 3-kinase catalytic subunit gamma isoform (Homo sapiens) (UniProt P48736). The experiment in a line: Inhibition of PI3Kgamma in human Raji cells assessed as inhibition of cell viability at 100 nM after 72 hrs by CellTiter-Glo luminescence assay. The data set is classed as cell-based. Background: In ATP-based viability assays light output follows the ATP content of the culture.
Chain of Phosphatidylinositol 4,5-bisphosphate 3-kinase catalytic subunit gamma isoform (Homo sapiens) (P48736 whole entry, looked up, canonical isoform): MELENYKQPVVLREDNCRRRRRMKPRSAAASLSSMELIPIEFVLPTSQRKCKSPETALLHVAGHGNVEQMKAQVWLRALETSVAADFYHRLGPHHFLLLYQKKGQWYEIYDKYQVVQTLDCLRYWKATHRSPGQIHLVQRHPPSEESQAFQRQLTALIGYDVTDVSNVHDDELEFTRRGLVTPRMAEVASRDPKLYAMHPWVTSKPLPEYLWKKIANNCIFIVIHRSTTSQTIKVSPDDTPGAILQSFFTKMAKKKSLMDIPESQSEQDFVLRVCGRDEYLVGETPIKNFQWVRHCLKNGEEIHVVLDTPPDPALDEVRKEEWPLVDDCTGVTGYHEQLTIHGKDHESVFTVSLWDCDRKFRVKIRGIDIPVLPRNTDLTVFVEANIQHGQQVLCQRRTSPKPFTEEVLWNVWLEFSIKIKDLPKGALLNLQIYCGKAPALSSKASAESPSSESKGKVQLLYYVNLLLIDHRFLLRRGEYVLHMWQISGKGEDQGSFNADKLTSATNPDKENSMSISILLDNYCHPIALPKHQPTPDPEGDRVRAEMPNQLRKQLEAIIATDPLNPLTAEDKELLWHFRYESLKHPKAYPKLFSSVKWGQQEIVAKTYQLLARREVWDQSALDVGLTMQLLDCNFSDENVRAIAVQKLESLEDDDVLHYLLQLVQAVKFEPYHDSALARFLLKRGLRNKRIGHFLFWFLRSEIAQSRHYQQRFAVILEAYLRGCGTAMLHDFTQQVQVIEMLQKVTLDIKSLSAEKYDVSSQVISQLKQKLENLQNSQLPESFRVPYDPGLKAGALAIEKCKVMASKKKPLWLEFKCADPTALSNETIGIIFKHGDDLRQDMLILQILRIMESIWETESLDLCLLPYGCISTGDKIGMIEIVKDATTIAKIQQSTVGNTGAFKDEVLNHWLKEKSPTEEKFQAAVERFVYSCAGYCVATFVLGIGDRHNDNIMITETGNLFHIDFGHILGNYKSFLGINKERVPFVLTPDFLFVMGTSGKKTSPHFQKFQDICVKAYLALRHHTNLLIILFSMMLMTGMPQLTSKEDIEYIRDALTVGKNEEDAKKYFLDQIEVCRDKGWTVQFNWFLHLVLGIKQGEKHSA

The target is the same in data set [3]. The experiment in a line: Inhibition of PI3Kgamma in human MOLT-4 cells assessed as inhibition of cell viability at 100 nM after 72 hrs by CellTiter-Glo luminescent assay. The data set is classed as cell-based.
Data set [4] can be described thus: Toxicity in NOD/SCID mouse assessed as animal death rate at 5 mg/kg, ip dosed 3 times per week and measured after 24 days of treatment. The data set is classed as organism-based. The following applies: in vivo, time 24 day, read-out: Activity. Put shortly:
as §1

The target in data set [5] is Phosphatidylinositol 4,5-bisphosphate 3-kinase catalytic subunit gamma isoform (Homo sapiens) (UniProt P48736). The experiment in a line: Inhibition of PI3Kgamma in human LCL-1 cells assessed as inhibition of cell viability at 100 nM after 72 hrs by CellTiter-Glo luminescent assay. The data set is classed as cell-based.
Data set [6] has the same target. The experiment in a line: Inhibition of PI3Kgamma in human SUDHL-10 cells assessed as inhibition of cell viability at 100 nM after 72 hrs by CellTiter-Glo luminescent assay. It counts as cell-based. The conditions noted are these: SU-DHL-10.
For data set [7] the target is unchanged. The experiment in a line: Inhibition of PI3Kgamma in human SUDHL-6 cells assessed as inhibition of cell viability at 100 nM after 72 hrs by CellTiter-Glo luminescent assay. The data set is classed as cell-based. The following applies: SU-DHL-6.
The nature of data set [8]: Toxicity in NOD/SCID mouse assessed as animal survival at 10 mg/kg, ip dosed 3 times per week and measured after 24 days of treatment. The data set is classed as organism-based. The conditions noted are these: in vivo, time 24 day.
Data set [9] concerns the target Phosphatidylinositol 4,5-bisphosphate 3-kinase catalytic subunit gamma isoform (Homo sapiens) (UniProt P48736). Description: Inhibition of PI3Kgamma in human RPMI-8226 cells assessed as inhibition of cell viability at 100 nM after 72 hrs by CellTiter-Glo luminescent assay. The data set is classed as cell-based.
The nature of data set [10]: Toxicity in NOD/SCID mouse assessed as animal survival at 5 to 10 mg/kg, ip dosed 3 times per week and measured at >3 weeks of treatment. It counts as organism-based. The following applies: in vivo, 504 h, dose 5-10 mg/kg.

Molecules are shown by their SMILES. Calls of active or inactive are those of the source. The rule behind the calls is not given here.

On to `COC(=O)[C@@]12OC[C@]34[C@H]([C@@H](O)[C@@H]1O)[C@@]1(C)CC(=O)C(O)=C(C)[C@@H]1C[C@H]3OC(=O)[C@H](OC(=O)C=C(C)C)[C@@H]24`, for which the survival at 576 h in data set [1] turned out to be 75%; in data set [8] it was 25%. For the same compound, the inhibition result in data set [2], in data set [3], in [5], in data set [6], in data set [7] and in [9] was “Active” throughout. For the same compound, the mortality at 576 h in [4] was found to be 25%.
Regarding `COC(=O)[C@@]12OC[C@]34[C@H]([C@@H](O)[C@@H]1O)[C@@]1(C)CC(=O)C(OC(=O)C[C@H](C)N)=C(C)[C@@H]1C[C@H]3OC(=O)[C@H](OC(=O)C=C(C)C)[C@@H]24`, the survival at 576 h in [1] was 100%. For the same compound, the inhibition entry in [2] was “Active”. In addition, the Activity result in [10] was “Non-Toxic”.
Turning to `COC(=O)[C@@]12OC[C@]34[C@H]([C@@H](O)[C@@H]1O)[C@@]1(C)CC(=O)C(OC(=O)CNC(=O)OC(C)(C)C)=C(C)[C@@H]1C[C@H]3OC(=O)[C@H](OC(=O)C=C(C)C)[C@@H]24`, the survival at 576 h in data set [1] is 50%; in [8] it was 0%. For the same compound, the inhibition result in data set [2] is “Active”.
